High-throughput results from PubChem.
hERG rescue = hERG rescue from dofetilide block, primary screen, cell-based, CHO-hERG, FluxOR thallium flux, dofetilide IC70. activation (rescue from dofetilide block), less the hit threshold, % at 10 µM. dofetilide IC70 present. AID 1511, 2009. 310,000 compounds, 0.51% hits;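 active = activation above the mean of controls blocked by dofetilide plus 5 SD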;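 also: thallium influx through hERG after potassium depolarization seen as dye fluorescence rise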
KCNQ1 pot = potentiators or activators of KCNQ1 channel, primary screen, cell-based, thallium flux, high-throughput; Potassium voltage-gated channel subfamily KQT member 1 (Homo sapiens), P51787; CHO-K1 KCNQ1, thallium flux FluxOR fluorescence; hits give high values; B-score at 10 µM; 310,000 compounds, 0.35% hits;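 active = fluorescence ratio B-score, a plate-corrected score, at least three library SD, with initial intensity B-score within 5 SD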
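System: Stable KCNQ1 CHO-K1 line | Incubation: 90 min dye loading and 20 min compound exposure, both at room temperature | Measure: Ratio B score | Medium: Assay buffer for compound exposure, DMSO matched across wells | Compound dosing: Single-concentration screen | Probe or stimulus: K+/Tl+ depolarizing stimulus | Measured by: Kinetic FluxOR fluorescence, 10 s baseline plus 110 s post-stimulus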
KCNQ1 block = inhibitors of human KCNQ1 channel, primary screen, cell-based, thallium flux, high-throughput. Potassium voltage-gated channel subfamily KQT member 1 (Homo sapiens), P51787. CHO-K1 KCNQ1, FluxOR thallium flux fluorescence; hits give high values. 310,000 compounds, 1.3% hits. B-score at 10 µM. AID 2642, 2010;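 active = compounds whose thallium flux B-score, printed positive for inhibition, exceeds three library SD while starting fluorescence stays within three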;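 also: channel opened by potassium depolarization with thallium stimulus after 20 min compound exposure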
Cl transport mod = KCC2 cotransporter modulators, thallium flux, primary screen, cell-based, HEK293 KCC2, FluoZin-2 fluorescence, MLSMR | Solute carrier family 12 member 5 (Homo sapiens), Q9H2X9 | KCC2 cells, thallium flux FluoZin-2 fluorescence | B-score of Tl+ flux slope (higher = more flux/activation; lower = inhibition) at 10 µM | 190,000 compounds, 2.2% hits;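 active = thallium flux slope and its plate-corrected score both differing from the plate sample mean at a set confidence after two filtering rounds, in either direction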;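 also: slope of fluorescence scaled to starting intensity during 10 to 20 s after thallium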
KCNK3 inh = human KCNK3 channel inhibitors, primary screen, CHO cells, FluxOR thallium flux, B-score; Potassium channel subfamily K member 3 (Homo sapiens), O14649; FluxOR fluorescence; hits give low values; B-score at 10 µM; 340,000 compounds, 0.84% hits; AID 602410, 2012;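 active = B-score under library mean minus 4 SD, starting fluorescence ratio at most library mean plus 5 SD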;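 also: more negative B-score means stronger inhibition of thallium flux through KCNK3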
Target sequence (O14649 whole entry, looked up): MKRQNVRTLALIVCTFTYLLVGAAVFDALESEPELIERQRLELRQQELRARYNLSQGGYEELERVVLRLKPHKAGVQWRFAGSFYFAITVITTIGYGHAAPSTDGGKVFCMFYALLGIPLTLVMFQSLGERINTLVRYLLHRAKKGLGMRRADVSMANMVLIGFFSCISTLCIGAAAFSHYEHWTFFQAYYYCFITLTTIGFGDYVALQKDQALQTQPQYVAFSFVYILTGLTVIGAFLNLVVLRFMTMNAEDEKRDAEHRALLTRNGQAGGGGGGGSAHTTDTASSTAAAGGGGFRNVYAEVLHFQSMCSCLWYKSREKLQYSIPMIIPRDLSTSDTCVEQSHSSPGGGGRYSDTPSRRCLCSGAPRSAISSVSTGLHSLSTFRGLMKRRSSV
KCNK9 inh = KCNK9 potassium channel inhibitors, primary screen, HEK293 cells, thallium flux; Potassium channel subfamily K member 9 (Homo sapiens), Q9NPC2; FluxOR thallium flux fluorescence; hits give low values; B-score at 10 µM; 310,000 compounds, 1.2% hits; AID 488922, 2010;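 active = ratio B-score over 3 SD below the library mean, with starting fluorescence within 5 SD of its mean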;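 also: negative B-score means less thallium flux so channel inhibition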
KCNK9 block conf = KCNK9 potassium channel inhibitors, confirmation, HEK293 cells, thallium flux, duplicate. shares compounds with KCNK9 inh. FluxOR thallium flux fluorescence. inhibition, % at 10 µM. 4,900 compounds, 43% hits;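 active = thallium signal inhibited by more than 5 SD of the compound-free buffer control wells, on both duplicate plates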;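 also: 0% = assay buffer control wells without compound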
Kir2-1 spec = mouse Kir2.1 channel inhibition, confirmation, selectivity assay for KCNK9 modulator project, cell-based, HEK293, thallium flux. shares compounds with KCNK9 inh. Kir2.1 cells, FluxOR thallium flux fluorescence. inhibition, % at 10 µM. 4,900 compounds, 4% hits;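 active = thallium signal drop more than 5 SD beyond the mean of the no-compound control wells, seen in both duplicate plates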;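 also: signal is fluorescence rise after thallium addition divided by baseline fluorescence; plate controls were assay buffer only for no effect and full block by chlorpromazine control for full effect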
HEK293 Tl ctr = thallium flux in non-induced HEK293 cells, confirmation, counter-screen for KCNK9 inhibitor project, cell-based, second counter screen, non-induced KCNK9-HEK293 | FluxOR thallium flux | 4,900 compounds, 40% hits | inhibition, % at 10 µM | shares compounds with KCNK9 inh;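 active = thallium signal drop beyond 5 SD of the untreated control mean, on both duplicate plates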;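 also: plate controls were buffer only IC0 wells for no effect and SID17386958 at its maximal inhibitory level for full effect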
Numbers without * were called inactive; i = inactive; / = no result given. Shown are actives, neighbours in structure and some others; about 4.1% of the full set was active somewhere.

SMILES	hERG rescue	KCNQ1 pot	KCNQ1 block	Cl transport mod	KCNK3 inh	KCNK9 inh	KCNK9 block conf	Kir2-1 spec	HEK293 Tl ctr
CCOC(=O)c1cccnc1SCC(=O)N(CC)c1cccc(C)c1	-15	i	i	-0.4	i	i	i	i	i
O=C(Nc1cccc(-c2csc(-c3ccccc3)n2)c1)c1cccs1	-6	i	i	/	i	-12*	45%*	i	i
CN(C(=O)c1ccccc1F)C(c1ccccc1)c1ccccc1	-18	i	i	/	i	i	/	/	/
Cc1ccc(C(=O)N/C(=C\c2ccco2)C(=O)N2CCOCC2)cc1C	-8	i	i	/	i	i	/	/	/
CCOc1ccc2cc(/C=C/C(=O)c3ccco3)c(Cl)nc2c1	-8	i	i	-0.0071	-9.6*	-12*	i	i	33%*
O=C(C[n+]1cccc(CNC(=O)c2ccc(OC(F)F)cc2)c1)Nc1cc(C(F)(F)F)ccc1Cl	-6	i	i	-0.89	i	i	/	/	/
CC(C)C[C@H]1C(=O)N2CCC[C@H]2[C@]2(O)O[C@](NC(=O)C3C=C4c5cccc6[nH]c(Br)c(c56)C[C@H]4N(C)C3)(C(C)C)C(=O)N12 (stereo partly drawn)	-9	i	7*	/	i	i	i	i	i
CCC1(c2ccccc2)NC(=O)N(CC(=O)NCC2COc3ccccc3O2)C1=O (stereo not drawn)	/	/	/	/	i	/	/	/	/
COc1cccc(N2CCN(CC(=O)NC3=Nc4ccccc4N=C(C)C3c3ccccc3)CC2)c1 (stereo not drawn)	-8	i	i	0.58	i	-14*	54%*	i	28%*
CC12CCC(C(S(=O)(=O)Nc3ccccc3)C1=O)C2(C)C (stereo not drawn)	/	/	/	/	i	/	/	/	/
Oc1ccccc1C1=Nc2ccccc2N=C(c2cccs2)C1	-24	i	i	-0.14	i	-10*	42%*	i	34%*
CN(C)c1ccc(C(O)c2cc3ccccc3s2)cc1 (stereo not drawn)	/	/	/	/	i	/	/	/	/
CC(C)NC(=O)c1onc(CSc2nc3ccccc3[nH]2)c1C(=O)NC(C)C	-15	i	i	/	i	i	/	/	/
O=C(CN(c1ccc(Br)cc1)S(=O)(=O)c1ccc(Cl)c([N+](=O)[O-])c1)NCC1CCCO1 (stereo not drawn)	/	/	/	/	i	/	/	/	/
NS(=O)(=O)c1ccc(CNC(=O)c2ccncc2)cc1	-2	i	i	/	i	i	/	/	/
O=C(NC1CCCCC1)[C@H](CSCc1ccccc1)N1Cc2ccccc2C1=O	-8	i	i	-1.1	i	i	i	i	i
O=c1sc(N2CCN(c3ccccc3F)CC2)nc2ccsc12	-10	i	i	-0.15	i	-13*	36%*	i	40%*
CCC1(c2ccc(C)cc2)NC(=O)N(C(C)C(=O)Nc2ccc(N3CCOCC3)cc2)C1=O (stereo not drawn)	/	/	/	/	i	/	/	/	/
